The record followed here is ChEMBL document CHEMBL1126773, “Synthesis, physicochemical properties, and biological evaluation of N-substituted 2-alkyl-3-hydroxy-4(1H)-pyridinones: orally active iron chelators with clinical potential” (J Med Chem, 1993).

For one data set, the species on record is Equus caballus. The experiment in a line: Percentage of removal of iron from iron-protein-ferritin. It is filed as functional. Also noted: concentration or dose not given beside the values. Put shortly: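 Horse spleen ferritin (iron cores equivalent to 450 μM) was incubated with chelator (5 mM) in HEPES (0.1 M, pH 7.2) at 37 °C for up to 36 h. Samples were ultrafiltered to separate the Fe(III) complex, and the filtrate absorbance was read (450 nm; concentrations from ε max).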

A short description of data set [1]: Partition coefficient (logD7.4). The class given is physicochemical. To be noted: octanol/water, pH 7.4. The method, boiled down:
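Automated filter-probe partitioning between MOPS buffer (50 mM, pH 7.4) and octan-1-ol, each phase pre-equilibrated with the other and purged with nitrogen. UV absorbance was read until stable, then octanol was added in at least 10 aliquots. An estimate came from each addition, giving a mean and standard deviation.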

The target of data set [2] is Serotransferrin (Homo sapiens) (UniProt P02787). The experiment in a line: Percentage of removal of iron from iron-protein-transferrin. It is filed as functional. Details: concentration or dose not given beside the values. The method, boiled down: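 Human transferrin, Fe(III)-loaded (50 μM), was mixed with chelator (100 μM) in MOPS (0.05 M, pH 7.4, 25 °C) with 25 mM NaHCO3. Absorbance at 400–500 nm was scanned every 2 min for 10 min, then every 5 min up to 3 h.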
Chain of Serotransferrin (Homo sapiens) (P02787 whole entry): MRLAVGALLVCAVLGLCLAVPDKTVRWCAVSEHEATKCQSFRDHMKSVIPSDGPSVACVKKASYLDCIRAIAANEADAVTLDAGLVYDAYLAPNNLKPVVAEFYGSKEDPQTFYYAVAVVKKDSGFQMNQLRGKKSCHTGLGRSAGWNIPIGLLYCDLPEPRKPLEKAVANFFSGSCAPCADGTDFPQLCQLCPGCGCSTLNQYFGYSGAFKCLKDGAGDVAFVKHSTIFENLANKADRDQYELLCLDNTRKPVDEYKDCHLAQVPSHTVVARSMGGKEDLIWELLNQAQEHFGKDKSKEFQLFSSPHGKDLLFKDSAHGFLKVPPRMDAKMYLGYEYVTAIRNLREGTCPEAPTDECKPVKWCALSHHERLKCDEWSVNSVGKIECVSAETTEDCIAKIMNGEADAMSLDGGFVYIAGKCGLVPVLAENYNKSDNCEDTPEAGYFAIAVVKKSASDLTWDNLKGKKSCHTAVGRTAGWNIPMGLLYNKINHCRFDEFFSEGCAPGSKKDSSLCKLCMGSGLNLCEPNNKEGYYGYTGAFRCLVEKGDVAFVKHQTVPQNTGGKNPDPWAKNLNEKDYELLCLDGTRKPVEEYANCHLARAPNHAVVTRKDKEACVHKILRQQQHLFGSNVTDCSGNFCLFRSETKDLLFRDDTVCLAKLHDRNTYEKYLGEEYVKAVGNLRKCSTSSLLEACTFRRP

A short description of data set [3]: Percentage of release of lactic dehydrogenase from rat hepatocytes. It is filed as functional, Hepatocyte. The method, boiled down: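 Primary rat hepatocytes were plated at 1 × 10⁶/dish, pulsed 17 h with human diferric ⁵⁹Fe-transferrin (100 µg/mL), washed, then exposed to chelators in triplicate. LDH was measured in the supernatant at 6 h.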
The species entered for the next data set is Rattus norvegicus. The experiment in a line: Percentage of mobilization of iron in 2 hours from rat hepatocytes. It is filed as functional, Hepatocyte.
A short description of data set [4]: Logarithm of cumulative stability constant was determined.
Data set [5] in a line: Acid dissociation constant (pKa2) was determined.
Data set [6] is described as follows: Acid dissociation constant (pKa1) was determined. The class given is physicochemical. To be noted: for pKa: read-out: pKa1. Put shortly:
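Simultaneous spectrophotometric/potentiometric titration of the ligand. Temperature held at 22.5 ± 0.1 °C, ionic strength 0.1 with KNO3. pKa values were obtained by global optimization across titrations at several ligand concentrations.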

As to `COCCn1ccc(=O)c(O)c1C`, the Activity is 28% in the data set filed under Equus caballus and 55% in data set [2]. This compound also showed a log distribution coefficient (logD) in data set [1] of -0.409. Take `CCN(CC)C(=O)CCn1ccc(=O)c(O)c1C`: the logD in data set [1] was -0.361. Take `O/N=C/c1ccccn1`: the Activity (in data set [3]; in the data set filed under Rattus norvegicus) was 108% throughout. Further, the “Log beta3” value in data set [4] is listed as 30. As to `Cc1c(O)c(=O)ccn1CCCN`, the logD in data set [1] is -2.1. Consider `CCc1nccc(O)c1O`, for which, in data set [1], the logD is 0.0453. Consider `Cc1c(O)c(=O)ccn1C` [DEFERIPRONE], for which the Activity in the data set filed under Equus caballus was determined as 34%; in data set [2] it was 54%. The same compound showed a logD in data set [1] of -0.77. Moreover, the “Log beta3” value in data set [4] came to 37.2. As to `CCNC(=O)CCn1ccc(=O)c(O)c1C`, the log distribution coefficient (logD) in data set [1] was -0.818.

`CCc1c(O)c(=O)ccn1CCO`: in data set [1], the logD was -0.658. In turn, `Cc1c(O)c(=O)ccn1CCCCO` showed a logD in data set [1] of -0.742. As to `Cc1c(O)c(=O)ccn1CCO`, the Activity in the data set listed under Equus caballus came out at 29%; in data set [2] it was 47%. Moreover, the logD in data set [1] was -1.1. Turning to `Cc1nccc(O)c1O`, the logD in data set [1] was -0.495. Further, the pKa in data set [5] (pKa2) was 9.76; in data set [6], 3.7. Moreover, the “Log beta3” value in data set [4] turned out to be 37.2.

Consider `CC(=O)NO` [ACETOHYDROXAMIC ACID], for which the pKa in data set [5] (pKa2) turned out to be 9.4. For the same compound, the “Log beta3” value in data set [4] turned out to be 28.3.

For the compound `CCCNC(=O)CCn1ccc(=O)c(O)c1C`, the logD in data set [1] is -0.396. Take `Cc1c(O)c(=O)ccn1CCC(=O)NC(C)C`: the logD in data set [1] was -0.471. Consider `CCCCn1ccc(=O)c(O)c1C`, for which the logD in data set [1] was 0.703. The same compound gave an Activity in data set [2] of 52%. The pKa in data set [5] (pKa2) is 9.87; in data set [6] it was 3.62. Consider `COCC(C)n1ccc(=O)c(O)c1C` (stereo not drawn), for which, in data set [1], the logD is -0.26. In data set [1], `CCc1c(O)c(=O)ccn1C` gave a logD of -0.205.

Regarding `Cc1c(O)c(=O)ccn1CCC(=O)N(C)C`, the logD in data set [1] was -1.16. On to `CCCn1ccc(=O)c(O)c1C`, for which the Activity in data set [3] amounted to 105%; in the data set filed under Rattus norvegicus, 252%; in the data set filed under Equus caballus, 28%; in data set [2], 52%. Further, the results for the pKa in data set [5] (pKa2) and in data set [6] were 9.92 and 3.62, respectively. Also, the “Log beta3” value in data set [4] is recorded as 37.7. In turn, `CCCCn1ccc(=O)c(O)c1CC` had a pH-dependent lipophilicity (logD) in data set [1] of 1.22. Regarding `CCn1cccc(O)c1=O`, the figures for the Activity (in data set [3]; in the data set filed under Rattus norvegicus) were 102% and 115%, respectively. For the same compound, the “Log beta3” value in data set [4] is listed as 32.

For the compound `Oc1ccccc1O` [CATECHOL], the pKa in data set [5] is 13.3; in data set [6], 9.2. Moreover, the “Log beta3” value in data set [4] is given as 44.9.

In data set [1], `CCn1ccc(=O)c(O)c1C` had a logD of -0.31. The pKa in data set [5] (pKa2) came to 9.88; in data set [6], 3.65. Further, the “Log beta3” value in data set [4] turned out to be 37.7.

Take `Cc1c(O)c(=O)ccn1C(C)C`: the Activity in the data set filed under Equus caballus amounted to 26%; in data set [2], 51%. The compound further gave a log distribution coefficient (logD) in data set [1] of 0.0492. Turning to `Cc1c(O)c(=O)ccn1CCCC(=O)O`, the figures for the Activity (in the data set listed under Equus caballus; in data set [2]) were 12% and 53%, respectively. With `Oc1cccc2cccnc12` [OXYQUINOLINE], the Activity in data set [3] is 260%; in the data set listed under Rattus norvegicus, 110%. Besides, the “Log beta3” value in data set [4] was determined as 37. In turn, `CCCCCn1ccc(=O)c(O)c1C` showed a logD in data set [1] of 1.24.

In turn, `CCCCCCn1ccc(=O)c(O)c1CC` had a log distribution coefficient (logD) in data set [1] of 2.28. On to `CC(=O)N(O)CCCCCNC(=O)CCC(=O)N(O)CCCCCNC(=O)CCC(=O)N(O)CCCCCN`, for which the Activity worked out at 11% in the data set listed under Equus caballus and 5% in data set [2]. In turn, `CCOCCCn1ccc(=O)c(O)c1CC` showed a logD in data set [1] of 0.716. Still for that read-out and setting: the figure for `Cc1c(O)c(=O)ccn1CCCO` is -0.879.

Turning to `CCOCCCn1ccc(=O)c(O)c1C`, the pH-dependent lipophilicity (logD) in data set [1] is 0.121. Besides, the Activity in data set [2] was found to be 49%. With `CCCCCCCCn1ccc(=O)c(O)c1C`, the logD in data set [1] was 2.88.

In turn, `CCc1c(O)c(=O)ccn1CC` showed a logD in data set [1] of 0.25. Take `Oc1ccncc1O`: in data set [5], the pKa2 is 9.6. For the same compound, in data set [5] (pKa2), the pKa stood at 9.01. Further, in data set [6], the pKa1 was 3.6 and the pKa turned out to be 3.34.

Consider `CNC(=O)CCn1ccc(=O)c(O)c1C`, for which the logD in data set [1] is -1.1. On the same count and under the same terms, the figure for `CCCCCCn1ccc(=O)c(O)c1C` is 1.9. `CCc1c(O)c(=O)ccn1C(C)C` showed a logD in data set [1] of 0.732. As to `CCCn1ccc(=O)c(O)c1CC`, the logD in data set [1] was 0.702. Still for that read-out and setting: the figure for `CCc1c(O)c(=O)ccn1CCOC` is 0.0414. In the case of `Cc1c(O)c(=O)ccn1CCN`, the Activity in the data set listed under Equus caballus is 23%; in data set [2], 56%. Besides, the logD in data set [1] is -1.55. In the case of `CCN(C)C(=O)CCn1ccc(=O)c(O)c1C`, in data set [1], the logD was -0.686.
